Screening data from PubChem.
Kir21 inh: inhibitors of mouse Kir2.1 inward-rectifier potassium channel | 0.85% of 310,000 active | HEK293-Kir2.1, FluxOR thallium flux fluorescence; stronger effect = lower value | Inward rectifier potassium channel 2 (Mus musculus), P35561 | B-score at 10 µM;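 active = fluorescence ratio B-score at or below minus 3 SD of library scores, with starting-brightness B-score within 2 SD, cut at about -4.2 in these data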;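 note: channel flux triggered by added potassium and thallium sulfate stimulus; B-score of peak minus minimum fluorescence over baseline after thallium stimulus; more negative B-score means stronger Kir2.1 block with less thallium influx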
KCNK9 inh: KCNK9 potassium channel inhibitors, primary screen, HEK293 cells, thallium flux; 1.2% of 310,000 active; B-score at 10 µM; FluxOR thallium flux fluorescence; stronger effect = lower value;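 active = ratio B-score over 3 SD below the library mean, with starting fluorescence within 5 SD of its mean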;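 note: negative B-score means less thallium flux so channel inhibition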
KCNQ1 pot: potentiators or activators of KCNQ1 channel, primary screen, cell-based, thallium flux, high-throughput; CHO-K1 KCNQ1, thallium flux FluxOR fluorescence; stronger effect = higher value; Potassium voltage-gated channel subfamily KQT member 1 (Homo sapiens), P51787; B-score at 10 µM; AID 2648, 2010; 0.35% of 310,000 active;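 active = fluorescence ratio B-score, a plate-corrected score, at least three library SD, with initial intensity B-score within 5 SD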
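Schedule – 37 °C overnight plating, 90-min dark dye load, 20-min compound pretreatment · System – stable KCNQ1 CHO-K1 line · Probe or stimulus – thallium- and potassium-containing depolarizing buffer · Measured by – kinetic FluxOR fluorescence, 10 s baseline plus 110 s post-stimulus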
hERG protect: hERG rescue from dofetilide block, primary screen, cell-based, CHO-hERG, FluxOR thallium flux, dofetilide IC70. Voltage-gated inwardly rectifying potassium channel KCNH2 (Homo sapiens), Q12809. dofetilide IC70 present. activation (rescue from dofetilide block), less the hit threshold, % at 10 µM. 0.51% of 310,000 active. AID 1511, 2009;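 active = activation above the mean of controls blocked by dofetilide plus 5 SD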;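 note: thallium influx through hERG after potassium depolarization seen as dye fluorescence rise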
KCNK3 inh: human KCNK3 channel inhibitors, primary screen, CHO cells, FluxOR thallium flux, B-score | Potassium channel subfamily K member 3 (Homo sapiens), O14649 | AID 602410, 2012 | B-score at 10 µM | FluxOR fluorescence; stronger effect = lower value | 0.84% of 340,000 active;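 active = B-score under library mean minus 4 SD, starting fluorescence ratio at most library mean plus 5 SD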;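 note: more negative B-score means stronger inhibition of thallium flux through KCNK3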
Target sequence (O14649 whole entry, looked up): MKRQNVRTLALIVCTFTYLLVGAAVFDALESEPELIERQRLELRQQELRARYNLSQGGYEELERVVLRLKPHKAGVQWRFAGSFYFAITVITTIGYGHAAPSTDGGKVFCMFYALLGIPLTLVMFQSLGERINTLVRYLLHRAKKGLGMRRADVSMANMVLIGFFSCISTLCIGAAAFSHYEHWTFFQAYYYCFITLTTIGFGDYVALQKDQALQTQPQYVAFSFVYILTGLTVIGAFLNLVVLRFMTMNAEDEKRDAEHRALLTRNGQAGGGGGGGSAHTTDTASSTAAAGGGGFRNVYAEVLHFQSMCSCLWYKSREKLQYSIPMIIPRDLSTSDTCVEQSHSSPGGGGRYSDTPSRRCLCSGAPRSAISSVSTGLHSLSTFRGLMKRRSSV
KCNQ1 block: inhibitors of human KCNQ1 channel, primary screen, cell-based, thallium flux, high-throughput; CHO-K1 KCNQ1, FluxOR thallium flux fluorescence; stronger effect = higher value; 1.3% of 310,000 active; Potassium voltage-gated channel subfamily KQT member 1 (Homo sapiens), P51787; B-score at 10 µM; AID 2642, 2010;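 active = compounds whose thallium flux B-score, printed positive for inhibition, exceeds three library SD while starting fluorescence stays within three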;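 note: channel opened by potassium depolarization with thallium stimulus after 20 min compound exposure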
KCNK3 confirm: retest of human KCNK3 channel inhibitors, confirmation, CHO cells, FluxOR thallium flux, triplicate; shares compounds with KCNK3 inh; FluxOR fluorescence; 0% buffer, 100% carvedilol maximal block; ratio percent of control, % at 10 µM; 99% of 2,400 active; AID 651638, 2012;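 active = ratio percent of control, averaged over triplicates, above buffer control mean plus 5 SD, cut at about 64% in these data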;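 note: ratio is the fluorescence rise from min to max over baseline after thallium stimulus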
KCNK3 uninduced: thallium flux inhibition in non-induced cells, primary screen, counter-screen for KCNK3 inhibitor project, cell-based, non-induced KCNK3 line, FluxOR thallium, triplicate. shares compounds with KCNK3 inh. non-induced KCNK3 parental cells; stronger effect = lower value. thallium flux ratio (lower = more inhibition) at 10 µM. 40% of 2,400 active;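 active = thallium flux ratio, averaged over three wells, more than 5 SD below the buffer control mean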;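 note: host cells are CHO cells without KCNK3 induction; ratio is peak minus trough fluorescence over baseline then normalized to buffer controls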
* marks the source's active call; other numbers are inactive results; i = inactive; . = not tested or not shown. Sampled rows, rich in hits. Any-hit rate of the full collection: about 3.8%.

SMILES	Kir21 inh	KCNK9 inh	KCNQ1 pot	hERG protect	KCNK3 inh	KCNQ1 block	KCNK3 confirm	KCNK3 uninduced
Cc1cccc(/C(N)=N/OC(=O)c2cccc3ccccc23)c1	0.22	i	i	-7	-9.3*	i	92*	i
COc1ccc(Nc2nc3[nH]c(=O)cc(O)c3s2)cc1	-0.8	i	i	-4	i	i	.	.
CCC(c1nnnn1Cc1ccccc1)N1CCN(C(=O)c2ccco2)CC1 (configuration not stated)	1.9	i	i	-9	-12*	i	72*	i
COc1ccc(Cl)cc1NC(=S)Nc1cccc(C)c1	1.2	i	i	-5	-9.4*	i	105*	i
CCc1cccc(NC(=O)c2cccc3c2C(=O)N(C2CCCCC2)C3)c1	-1.3	i	i	-8	-8.7*	i	78*	i
CCC(C(=O)NCCc1ccc(C)cc1)n1nc(C)c2c(C)n(-c3ccccc3)nc2c1=O (configuration not stated)	-0.03	i	i	-5	-9.4*	i	99*	i
O=C1CCC(C(=O)N2CCCC(C(=O)c3ccc4ccccc4c3)C2)=NN1 (configuration not stated)	1.8	i	i	-5	i	i	.	.
CC1(C)Cc2c(C#N)c(NCC3CCCO3)nc(-c3ccco3)c2CO1 (configuration not stated)	0.02	i	i	-7	i	i	.	.
COc1ccccc1NC(=O)CN1CCN(c2ccc(Cl)cc2)CC1	-0.87	i	i	-9	i	i	.	.
CCC(=NCc1ccco1)c1c(C(F)(F)F)[nH]n(-c2nc3ccccc3s2)c1=O	2	i	i	-16	-9*	i	114*	i
COc1cccc(NC(=O)CN(C)C(=O)CCC(=O)c2cc(C)sc2C)c1	.	.	.	.	i	.	.	.
CN1c2ccccc2-c2nc3ccccc3n2C1c1ccccn1 (configuration not stated)	-0.79	i	i	-6	-9.7*	i	95*	i
CCc1ccc(-c2cc(C)no2)cc1S(=O)(=O)N1CCN(c2ccccc2F)CC1	0.02	i	i	-13	-8.8*	i	81*	i
O=S(=O)(c1ccc(Cl)cc1)N1CCN=C1SCc1cccnc1	2.6	i	i	-10	i	i	.	.
O=C(NC1CCN(Cc2ccccc2)CC1)c1ccccc1OCc1ccccc1	-4.3*	i	i	-9	-10*	i	99*	i
CC(C)c1ccc(C(C)NCCS(=O)(=O)c2ccc(Br)cc2)cc1 (configuration not stated)	-4.7*	i	i	-14	-8.9*	i	69*	0.14*
O=C(CCc1nc2ccccc2c(=O)[nH]1)Nc1cc(C(F)(F)F)ccc1N1CCOCC1	-0.5	i	i	-7	i	i	.	.
COc1cccc(-c2nc(C(=O)NCC3CCCO3)cc3c2[nH]c2ccccc23)c1 (configuration not stated)	-0.36	-6.8*	i	-25	-11*	i	64*	0.15*
CCOc1ccccc1N(CC(=O)N1CCCCCC1)S(C)(=O)=O	-0.71	i	i	-13	i	i	.	.
O=C(NCC(=O)N1CCCCCC1)c1ccc(OC(F)F)cc1	-1.6	i	i	-8	i	i	.	.
C=CCn1cc(C(=O)N2CCN(C)CC2)c(=O)c2cc(S(=O)(=O)N3CCCC3)ccc21	3.5	i	i	-7	i	i	.	.
O=C(Nc1cccc(S(=O)(=O)c2cccc(NC(=O)c3ccco3)c2)c1)c1ccco1	-1.8	i	i	-14	-9.4*	i	136*	0.14*
Cc1cc(Cl)ccc1OCc1n[nH]c(=S)n1C1CCCCC1	-1.9	i	i	-9	i	i	.	.
CC1CCCC(O)(C(C(=O)O)c2ccccc2)C1 (configuration not stated)	.	.	.	.	i	.	.	.
CCCCOc1ccc(-c2nnn(C(C)(C)C(=O)OC)n2)cc1	-0.9	-6.6*	i	-9	-11*	i	96*	i
SMILES	Kir21 inh	KCNK9 inh	KCNQ1 pot	hERG protect	KCNK3 inh	KCNQ1 block	KCNK3 confirm	KCNK3 uninduced
CN(c1ccccc1)S(=O)(=O)c1cccc(NC(=O)c2cc(=O)c3ccccc3o2)c1	-0.23	i	i	-8	-10*	i	137*	i
Cc1ccc(-c2nc(NC(=O)CSc3nnc4scc(-c5ccccc5)n34)ns2)cc1	1.3	i	i	-6	i	i	.	.
O=C(COC(=O)c1cc(-c2ccccn2)nc2ccccc12)Nc1ncc(C(F)(F)F)cc1Cl	-0.66	i	i	-11	i	i	.	.
CCCCCOc1ccc(C(=O)OCC(=O)Nc2cc(C)on2)cc1	.	.	.	.	i	.	.	.
COc1cccc(-c2nn(-c3ccc(C)cc3)cc2C(=O)N2CCc3cc(OC)c(OC)cc3C2)c1	-0.32	i	i	-23	-9.8*	i	104*	0.14*
CCCCc1nc(N2CCOCC2)c(C#N)c2c1CCCC2	0.07	i	i	-11	-11*	i	108*	i
Cn1c(-c2c(N)n(CCc3ccccc3)c3nc4ccccc4nc23)nc2ccccc21	0.07	-7.8*	i	-19	-8.8*	13*	158*	0.1*
CCCCN1C(=O)C(=O)N(CC(=O)Nc2cc(OCC)c(N3CCOCC3)cc2OCC)C1=O	-0.26	i	i	-5	i	i	.	.
O=C1N(Cc2cccc(Cl)c2)C[C@@H]2C[C@@H](c3ccco3)N3CCC[C@@]123	0.07	i	i	-8	-9.2*	i	88*	i
Cc1ccc(S(=O)(=O)N2CCC(Oc3cccc(C(F)(F)F)c3)CC2)cc1	-0.07	i	i	-8	i	i	.	.
Cc1cc(/C=N/n2cnnc2)c(C)n1-c1ccc(Cl)cc1	-2.5	i	i	-9	i	i	.	.
COc1ccc(C(=O)C[n+]2cccc(Br)c2)cc1	-0.2	i	i	-5	i	i	.	.
